Results: paper PMC5624809 (Journal of the American Chemical Society, 2017)
Like-named read-outs stand apart in the source and are kept apart here. Marks after values point to notes of the source that are not given here. Each block holds one molecule with its values, some of them ahead of it.

Columns and labels:
antithrombin (AT) [1] = target: T1, antithrombin (AT) (Homo sapiens, UniProt P01008); settings: cited from earlier work
FXa [2] = settings: cited from earlier work
FXa [3] = test: in vitro inhibition of the activity of FXa; format: biochemical; settings: for IC50: read-out: Anti-FXa activity (IC50)
antithrombin (AT) [4] = target: T1, antithrombin (AT); test: AT-binding affinity analysis using isothermal titration calorimetry; settings: for Kd: read-out: Binding affinity (Kd) to AT; for Kd / Binding affinity (Kd) to AT: ITC
antithrombin (AT) [5] = target: T1, antithrombin (AT); settings: read-out: Binding affinity (Kd) to AT; affinity coelectrophoresis; cited from earlier work
FXa [6] = test: anti-FXa effect in a rat model; format: in vivo
How it was run: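 Anti-Xa activity measured at several time points after dosing, with a saline-treated group as control. Values are mean ± S.D. (n = 4). Each treated group was compared with control by two-tailed Student's t-test, with p < 0.05 flagged.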

T1 sequence (P01008 33-464): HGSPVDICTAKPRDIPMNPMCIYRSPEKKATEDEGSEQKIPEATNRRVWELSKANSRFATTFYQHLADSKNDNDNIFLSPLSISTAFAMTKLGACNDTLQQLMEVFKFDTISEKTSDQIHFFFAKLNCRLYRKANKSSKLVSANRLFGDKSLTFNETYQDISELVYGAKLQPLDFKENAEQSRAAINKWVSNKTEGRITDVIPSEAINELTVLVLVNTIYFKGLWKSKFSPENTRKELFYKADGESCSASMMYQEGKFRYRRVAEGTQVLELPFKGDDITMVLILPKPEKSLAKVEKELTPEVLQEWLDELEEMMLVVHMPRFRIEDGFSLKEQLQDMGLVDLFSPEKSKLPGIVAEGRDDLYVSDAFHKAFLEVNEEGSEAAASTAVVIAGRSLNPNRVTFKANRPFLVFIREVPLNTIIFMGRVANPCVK

IC50 (FXa [3]): 9.4 nM
Molecule: GlcNAc6S-GlcA-GlcNS3S6S-IdoA2S-GlcNS6S-IdoA2S-GlcNS6S-GlcA-pNP [Comp 11*]
Kd (antithrombin (AT) [5]): 8 ± 3 nM

IC50 (FXa [3]): 9.1 nM
Molecule: GlcNS6S-GlcA-GlcNS3S6S-IdoA2S-GlcNS6S-GlcA-pNP [Comp 8*]
anti-FXa activity (in words) (FXa [3]): displayed anti-FXa activity
Kd (antithrombin (AT) [5]): 7 ± 2 nM

IC50 (FXa [3]): 12.2 nM
Molecule: CO[C@H]1O[C@H](COS(=O)(=O)O)[C@@H](O[C@@H]2O[C@@H](C(=O)O)[C@@H](O[C@H]3O[C@H](COS(=O)(=O)O)[C@@H](O[C@@H]4O[C@H](C(=O)O)[C@@H](O[C@H]5O[C@H](COS(=O)(=O)O)[C@@H](O)[C@H](O)[C@H]5NS(=O)(=O)O)[C@H](O)[C@H]4O)[C@H](OS(=O)(=O)O)[C@H]3NS(=O)(=O)O)[C@H](O)[C@H]2OS(=O)(=O)O)[C@H](O)[C@H]1NS(=O)(=O)O [Fondaparinux, GlcNS6S-GlcA-GlcNS3S6S-IdoA2S-GlcNS6S-OMe, reference compound]
persistence of anti-FXa effect in vivo (FXa [6]; time after administration): persisted after 8 hours

The next lines start with the molecule.

Molecule: O=C(O)C1OC(OC2C(COS(=O)(=O)O)OC(OC3C(C(=O)O)OC(OC4C(COS(=O)(=O)O)OC(OC5C(C(=O)O)OC(Oc6ccc([N+](=O)[O-])cc6)C(O)C5O)C(NS(=O)(=O)O)C4O)C(OS(=O)(=O)O)C3O)C(NS(=O)(=O)O)C2OS(=O)(=O)O)C(O)C(O)C1OC1OC(COS(=O)(=O)O)C(O)C(O)C1NS(=O)(=O)O (stereo not drawn) [GlcA2S-containing 6-mer, GlcNS6S-GlcA-GlcNS3S6S-GlcA2S-GlcNS6S-GlcA-pNP]
Binding affinity (Kd) to AT (antithrombin (AT) [1]): No binding ^d
anti-FXa activity (in words) (FXa [2]): did not display anti-FXa activity

Molecule: O=C(O)[C@H]1O[C@@H](Oc2ccc([N+](=O)[O-])cc2)[C@H](O)[C@@H](O)[C@@H]1O[C@H]1O[C@H](COS(=O)(=O)O)[C@@H](O[C@@H]2O[C@@H](C(=O)O)[C@@H](O[C@H]3O[C@H](COS(=O)(=O)O)[C@@H](O[C@@H]4O[C@@H](C(=O)O)[C@@H](O[C@H]5O[C@H](COS(=O)(=O)O)[C@@H](O[C@@H]6O[C@H](C(=O)O)[C@@H](O[C@H]7O[C@H](COS(=O)(=O)O)[C@@H](O)[C@H](O)[C@H]7NS(=O)(=O)O)[C@H](O)[C@H]6O)[C@H](OS(=O)(=O)O)[C@H]5NS(=O)(=O)O)[C@H](O)[C@H]4OS(=O)(=O)O)[C@H](OS(=O)(=O)O)[C@H]3NS(=O)(=O)O)[C@H](O)[C@H]2OS(=O)(=O)O)[C@H](O)[C@H]1NS(=O)(=O)O [Comp 6, GlcNS6S-GlcA-GlcNS3S6S-IdoA2S-GlcNS3S6S-IdoA2S-GlcNS6S-GlcA-pNP]
anti-FXa activity (in words) (FXa [3]): displaying anti-FXa activity
IC50 (FXa [3]): 10.9 nM
AT binding (in words) (antithrombin (AT) [4]): high AT-binding affinity
Kd (antithrombin (AT) [4]): 5.6 ± 2.6 nM

Molecule: O=C(O)C1OC(OC2C(COS(=O)(=O)O)OC(OC3C(C(=O)O)OC(OC4C(COS(=O)(=O)O)OC(OC5C(C(=O)O)OC(Oc6ccc([N+](=O)[O-])cc6)C(O)C5O)C(NS(=O)(=O)O)C4OS(=O)(=O)O)C(OS(=O)(=O)O)C3O)C(NS(=O)(=O)O)C2O)C(O)C(O)C1OC1OC(COS(=O)(=O)O)C(O)C(O)C1NS(=O)(=O)O (stereo not drawn) [Comp 2, GlcNS6S-GlcA-GlcNS6S-IdoA2S-GlcNS3S6S-GlcA-pNP]
Anti-FXa activity (IC50) (FXa [3]): No inhibition
Binding affinity (Kd) to AT (antithrombin (AT) [4]): No binding

Molecule: GlcNS6S-GlcA-GlcNS6S-IdoA2S-GlcNS3S6S-IdoA2S-GlcNS6S-GlcA-pNP [Comp 5]
anti-FXa activity (in words) (FXa [3]): strong anti-FXa activity
IC50 (FXa [3]): 7.7 nM
AT binding (in words) (antithrombin (AT) [4]): binds to AT tightly
Kd (antithrombin (AT) [4]): 5.1 ± 1.4 nM
anti-FXa potency in vivo (FXa [6]; within 30 min after the drug was administered): comparable anti-FXa potency to that of fondaparinux and compound 11*

Molecule: GlcNS-GlcA-GlcNS-IdoA2S-GlcNS3S-IdoA2S-GlcNS-GlcA-pNP [Comp 4]
Anti-FXa activity (IC50) (FXa [3]): No inhibition
Binding affinity (Kd) to AT (antithrombin (AT) [4]): No binding ^c

Molecule: O=C(O)C1OC(OC2C(COS(=O)(=O)O)OC(OC3C(C(=O)O)OC(OC4C(COS(=O)(=O)O)OC(OC5C(C(=O)O)OC(Oc6ccc([N+](=O)[O-])cc6)C(O)C5O)C(NS(=O)(=O)O)C4O)C(O)C3O)C(NS(=O)(=O)O)C2OS(=O)(=O)O)C(O)C(O)C1OC1OC(COS(=O)(=O)O)C(O)C(O)C1NS(=O)(=O)O (stereo not drawn) [IdoA-containing 6-mer, GlcNS6S-GlcA-GlcNS3S6S-IdoA-GlcNS6S-GlcA-pNP]
Kd (antithrombin (AT) [1]; read-out: Binding affinity (Kd) to AT): 32.6 ± 5.3 nM
anti-FXa activity (in words) (FXa [2]): exhibited anti-FXa activity
IC50 (FXa [2]; read-out: Anti-FXa activity (IC50)): 29.2 nM

Molecule: O=C(O)[C@H]1O[C@@H](O[C@H]2[C@H](OS(=O)(=O)O)[C@@H](NS(=O)(=O)O)[C@@H](O[C@H]3[C@H](O)[C@@H](OS(=O)(=O)O)[C@H](O[C@H]4[C@H](OS(=O)(=O)O)[C@@H](NS(=O)(=O)O)[C@@H](O[C@H]5[C@H](O)[C@@H](O)[C@H](Oc6ccc([N+](=O)[O-])cc6)O[C@@H]5C(=O)O)O[C@@H]4COS(=O)(=O)O)O[C@H]3C(=O)O)O[C@@H]2COS(=O)(=O)O)[C@H](O)[C@@H](O)[C@@H]1O[C@H]1O[C@H](COS(=O)(=O)O)[C@@H](O)[C@H](O)[C@H]1NS(=O)(=O)O [Comp 3, GlcNS6S-GlcA-GlcNS3S6S-IdoA2S-GlcNS3S6S-GlcA-pNP]
anti-FXa activity (in words) (FXa [3]): strong anti-FXa activity
IC50 (FXa [3]): 11 nM
